Calls of active or inactive are those of the source. The rule behind the calls is not given here.
Legend:
[1] = Lipophilicity, log D of the compound at pH 7.4; type: physicochemical; conditions: buffer
[2] = AUC (0 to 8 hrs) in mouse at 1 mg/kg, po administered via cassette dosing; type: ADME, organism-based; design: time < 8 hr, dose 1 mg/kg, route oral; conditions: in vivo
How it was run: (§1)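 Mice received a single oral 1 mg/kg dose in cassette format. Plasma was sampled over 8 h for Cmax, Tmax, AUC0–8h, MRT and oral bioavailability (F). Values are means of three determinations.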

[3] = Oral bioavailability in mouse at 1 mg/kg administered via cassette dosing; type: ADME, organism-based; conditions: in vivo; how it was run: as §1
Mus musculus [4] = experiment: (§2) Anti-inflammatory activity against MOG (35 to 55 residues)-induced EAE C57BL/6 mouse model assessed as inhibition of development of clinical symptoms at 3 mg/kg, administered bid via oral gavage measured after 28 days post Mycobacterium tuberculosis H37Ra/ MOG (35 to 55 residues)/pertussis toxin immunization; type: functional; conditions: C57BL/6, po, 672 h
How it was run: (§3)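 Mice immunized with MOG peptide received oral drug in 0.5% methylcellulose vehicle bid for 28 days. EAE clinical score was recorded from day 0 to day 28, along with cumulative clinical score. Groups were 12 MOG-immunized mice per group plus 4 healthy controls, reported as mean ± S.E. Comparison was against vehicle-treated immunized controls by one-tailed Shirley-Williams test (p<0.025).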

[5] = biological target: T1, Nuclear receptor ROR-beta (Homo sapiens, UniProt Q92753); experiment: Inverse agonist activity at human RORbeta expressed in human Jurkat cells assessed as inhibition of transcriptional activity after 10 mins by human IL-17 ROR response element driven-bright-glo luciferase reporter gene assay; type: cell-based
T1 sequence (Q92753 whole entry): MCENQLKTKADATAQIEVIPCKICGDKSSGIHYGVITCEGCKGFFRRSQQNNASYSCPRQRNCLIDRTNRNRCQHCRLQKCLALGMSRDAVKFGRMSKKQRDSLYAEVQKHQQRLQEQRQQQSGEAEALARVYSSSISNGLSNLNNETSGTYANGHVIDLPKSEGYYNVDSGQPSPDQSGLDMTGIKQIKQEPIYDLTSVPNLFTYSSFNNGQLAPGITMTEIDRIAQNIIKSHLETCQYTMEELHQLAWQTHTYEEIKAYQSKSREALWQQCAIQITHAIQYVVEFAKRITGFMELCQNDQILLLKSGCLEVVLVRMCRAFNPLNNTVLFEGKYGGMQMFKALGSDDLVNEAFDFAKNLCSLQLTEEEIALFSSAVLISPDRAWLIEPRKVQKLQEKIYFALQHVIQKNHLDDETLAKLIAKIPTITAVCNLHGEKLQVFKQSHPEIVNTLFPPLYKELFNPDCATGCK
How it was run: (§4)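 Cell-based reporter assay in human Jurkat cells carrying human RORα or RORβ. Inhibition of transcriptional activity was read as luciferase activity and reported as IC50.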

Mus musculus [6] = experiment: Anti-inflammatory activity against IL-23 induced po dosed mouse psoriasis model; type: functional, organism-based
[7] = Cmax in mouse at 1 mg/kg, po administered via cassette dosing; type: ADME, organism-based; design: dose 1 mg/kg, route oral; conditions: in vivo; how it was run: as §1
Mus musculus [8] = experiment: Anti-inflammatory activity in activated T cell transfer po dosed mouse colitis model; type: functional, organism-based
[9] = MRT in mouse at 1 mg/kg, po administered via cassette dosing; type: ADME, organism-based; conditions: in vivo; how it was run: as §1
Mus musculus [10] = experiment: In vivo inverse agonist activity at RORgammat in po dosed C57BL/6 mouse assessed as inhibition of IL-23-induced IL-17A expression administered as bid; type: functional, organism-based
How it was run: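 Mice were dosed orally twice daily at 0.3, 1 and 3 mg/kg. IL-17A expression induced by IL-23 was then measured, and an effective dose was derived from the dose–response.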

[11] = Tmax in mouse at 1 mg/kg, po administered via cassette dosing; type: ADME, organism-based; conditions: in vivo; how it was run: as §1
Mus musculus [12] = experiment: as §2, with “at 1” for “at 3”; type: functional; conditions: C57BL/6, po, 672 h; how it was run: as §3
[13] = biological target: T2, Nuclear receptor ROR-alpha (Homo sapiens, UniProt P35398); experiment: Inverse agonist activity at human RORalpha expressed in human Jurkat cells assessed as inhibition of transcriptional activity after 10 mins by human IL-17 ROR response element driven-bright-glo luciferase reporter gene assay; type: cell-based; how it was run: as §4
T2 sequence (P35398 whole entry): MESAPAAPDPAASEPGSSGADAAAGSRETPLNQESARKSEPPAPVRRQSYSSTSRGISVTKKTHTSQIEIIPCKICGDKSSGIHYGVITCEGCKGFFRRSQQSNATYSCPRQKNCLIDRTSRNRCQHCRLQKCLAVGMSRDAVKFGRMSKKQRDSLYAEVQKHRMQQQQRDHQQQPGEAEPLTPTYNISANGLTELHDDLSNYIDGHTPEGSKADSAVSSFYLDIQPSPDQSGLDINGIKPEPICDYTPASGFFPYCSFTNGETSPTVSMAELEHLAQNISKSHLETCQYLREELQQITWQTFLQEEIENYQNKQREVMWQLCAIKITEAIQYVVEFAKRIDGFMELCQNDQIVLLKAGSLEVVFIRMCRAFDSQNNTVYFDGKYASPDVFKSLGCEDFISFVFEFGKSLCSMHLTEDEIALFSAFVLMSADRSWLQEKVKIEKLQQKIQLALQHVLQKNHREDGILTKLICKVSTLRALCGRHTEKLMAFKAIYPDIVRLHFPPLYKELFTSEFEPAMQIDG

Mus musculus [14] = experiment: In vivo inverse agonist activity at RORgammat in po dosed C57BL/6 mouse assessed as inhibition of IL-23-induced IL-17A cytokine expression; type: functional

Q: Which logD [1] does the source give for COc1ccc2c(n1)CCN(C(=O)C[C@H]1C[C@H](C(=O)O)C1)[C@H]2C(=O)Nc1cc(F)c2c(c1)CCC2(C)C here?
A: The logD was 3.49.

Q: With COc1ccc2c(c1)CCN(C(=O)CCCC(=O)O)[C@H]2C(=O)Nc1cc(F)c(C(C)(C)C)c(F)c1 as the compound, how does the AUC(0-t) at 8 h [2] read?
A: The AUC(0-t) at 8 h was 2840 ng·h/mL.

Q: What about the bioavailability [3] of the same compound?
A: Its bioavailability is 62%.

Q: What about the logD [1] of the same compound?
A: Its logD is 3.77.

Q: With COc1ccc2c(n1)CCN(C(=O)C[C@H]1C[C@@H](C(=O)O)C1)[C@H]2C(=O)Nc1cc(F)c2c(c1)CCC2(C)C as the compound, how does the logD [1] read?
A: Its logD is 3.51.

Q: With COc1ccc2c(n1)CCN(C(=O)N1CC(CC(=O)O)C1)[C@H]2C(=O)Nc1cc(F)c2c(c1)CCC2(C)C as the compound, how does the logD [1] read?
A: Its logD is 3.42.

Q: For COc1ccc2c(n1)CCN(C(=O)[C@H]1C[C@@H](CC(=O)O)C1)[C@H]2C(=O)Nc1cc(F)c2c(c1)CCC2(C)C, which AUC(0-t) at 8 h [2] is on record?
A: The AUC(0-t) at 8 h was 10100 ng·h/mL.

Q: What about the inhibition in vivo at 3 mg/kg (Mus musculus [4]) of the same compound?
A: Its inhibition in vivo at 3 mg/kg is 44%.

Q: What about the IC50 [5] of the same compound?
A: The IC50 was at least 30 µM.

Q: And the Activity (Mus musculus [6])?
A: Its Activity is “Active”.

Q: And the Cmax [7]?
A: Its Cmax is 1560 ng/mL.

Q: And the Activity (Mus musculus [8])?
A: Its Activity is “Active”.

Q: What about the MRT [9] of the same compound?
A: The MRT was 4.1 h.

Q: What about the inhibition (Mus musculus [10]) of the same compound?
A: The inhibition was “Dose-dependent effect”.

Q: What about the Tmax [11] of the same compound?
A: Its Tmax is 2.3 h.

Q: And the logD [1]?
A: The logD was 3.53.

Q: And the inhibition in vivo at 1 mg/kg (Mus musculus [12])?
A: Its inhibition in vivo at 1 mg/kg is 50%.

Q: And the IC50 [13]?
A: Its IC50 is at least 30 µM.

Q: With COc1ccc2c(n1)CCN(C(=O)C1CN(CC(=O)O)C1)[C@H]2C(=O)Nc1cc(F)c2c(c1)CCC2(C)C as the compound, how does the logD [1] read?
A: The logD was 3.39.

Q: For COCC(C)(C)c1c(F)cc(NC(=O)[C@H]2c3ccc(OC)cc3CCN2C(=O)CCCC(=O)O)cc1F, which AUC(0-t) at 8 h [2] is on record?
A: The AUC(0-t) at 8 h was 389 ng·h/mL.

Q: What about the bioavailability [3] of the same compound?
A: The bioavailability was 78%.

Q: And the logD [1]?
A: The logD was 3.16.

Q: For COc1ccc2c(n1)CCN(C(=O)[C@H]1C[C@@H](C(=O)O)C1)[C@H]2C(=O)Nc1cc(F)c2c(c1)CCC2(C)C, which logD [1] is on record?
A: Its logD is 3.39.

Q: What does the source list for COc1ccc2c(n1)CCN(C(=O)CCCC(=O)O)[C@H]2C(=O)Nc1cc(F)c2c(c1)CCC2(C)C?
A: AUC(0-t) at 8 h [2]: 2620 ng·h/mL; inhibition (Mus musculus [14]): Dose-dependent effect; bioavailability [3]: 58%; logD [1]: 3.39

Q: Which AUC(0-t) at 8 h [2] does the source give for COc1ccc2c(c1)CCN(C(=O)CCCC(=O)O)[C@H]2C(=O)Nc1cc(F)c2c(c1)CCC2(C)C here?
A: The AUC(0-t) at 8 h was 3440 ng·h/mL.

Q: What about the inhibition (Mus musculus [14]) of the same compound?
A: The inhibition was “Dose-dependent effect”.

Q: What about the bioavailability [3] of the same compound?
A: The bioavailability was 91%.

Q: And the logD [1]?
A: The logD was 3.37.

Q: Which logD [1] does the source give for COc1ccc2c(n1)CCN(C(=O)[C@H]1C[C@H](CC(=O)O)C1)[C@H]2C(=O)Nc1cc(F)c2c(c1)CCC2(C)C here?
A: The logD was 3.54.

Q: With COc1ccc2c(c1)CCN(C(=O)CCCC(=O)O)[C@H]2C(=O)Nc1cc(F)c([Si](C)(C)C)c(F)c1 as the compound, how does the inhibition (Mus musculus [14]) read?
A: Its inhibition is “Dose-dependent effect”.

Q: And the ED80 (Mus musculus [14]; C57BL/6, po)?
A: The ED80 was 7.6 mg/kg.

Q: What about the logD [1] of the same compound?
A: Its logD is 3.96.

Q: Which logD [1] does the source give for COc1ccc2c(n1)CCN(C(=O)[C@H]1C[C@H](C(=O)O)C1)[C@H]2C(=O)Nc1cc(F)c2c(c1)CCC2(C)C here?
A: The logD was 3.46.

Q: Which AUC(0-t) at 8 h [2] does the source give for COc1ccc2c(n1)CCN(C(=O)CCCC(=O)O)[C@H]2C(=O)Nc1cc(F)c([Si](C)(C)C)c(F)c1 here?
A: The AUC(0-t) at 8 h was 2880 ng·h/mL.

Q: And the bioavailability [3]?
A: Its bioavailability is 51%.

Q: What about the logD [1] of the same compound?
A: The logD was 4.04.
